Only some compounds are listed: those with a hit (about 2.2% of all), similar ones and a draw of the others.
PERK inh: inhibitors of human PERK kinase; Q9NZJ5; CHO PERK-DD fusion, SEAP luminescence translation reporter; inhibition, % at 5.6 µM; 220,000 tested, 0.17% active; AID 1416;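 active = inhibition above the mean inhibition of all tested compounds plus 3 SD, set separately per screening campaign, cut at about 2.9% in these data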;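 note: PERK kinase domain activated by AP20187 dimerizer at 100 nM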
Runt-CBFb FRET: inhibitors of human RUNX1 Runt domain binding to CBFb; inhibition, % at 20 µM; AID 1496; Cerulean-Runt/Venus-CBFb FRET ratio 530/480, 1 h; 220,000 tested, 0.46% active; Q01196+Q13951;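 active = inhibition over about 50% at 20 µM in the single-dose screen, limit read from the data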
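Reagent – Venus-CBFb binding partner, 100 nM · Assay system – Cerulean-tagged RUNX1 Runt domain (FRET donor) fusion protein · Input – 100 nM per protein · Incubation – two 1 h room-temperature incubations shielded from light · Measured by – FRET fluorescence · Medium – Tris buffer pH 7.5 with salts and BSA · Benchmarks – unlabeled CBFb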
Runt-SMMHC FRET: blocks binding of human RUNX1 Runt domain to CBFb-SMMHC; Q01196+Q13951; Cerulean-Runt/Venus-CBFb-SMMHC FRET ratio 530/480, 1 h; inhibition, % at 20 µM; 220,000 tested, 0.74% active;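 active = mean inhibition across duplicate retests at 20 µM reaching about 50%, limit read from the data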;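 note: inhibitors lower the FRET ratio by blocking Runt binding to CBFb-SMMHC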
eIF4E-4G inh: eIF4E/eIF4G interaction inhibition in translation initiation | P63073+Q04637 | TR-FRET eIF4E-eIF4GI(517-606) binding, 2 h | inhibition, % at 21.7 µM | 220,000 tested, 0.37% active | AID 782;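 active = inhibition above about 30%, limit read from the data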
RanGTP-Impb inh: inhibitors of RanGTP-importin-beta interaction, primary screen, biochemical, FRET, CFP-Ran, YFP-importin-beta, homogeneous; 300,000 tested, 1.1% active; cell-free CFP-Ran/YFP-importin-beta FRET ratio; inhibition, % (concentration not given with the values);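 active = more than half of the replicate wells show a fall in the fluorescence ratio signal beyond about 16%, limit read from the data, passing the limit was not always enough; inconclusive = exactly half of the replicate wells pass the set limit; inactive = fewer than half of replicates pass the limit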
Hck Nef HTS: blocks Nef-activated human Hck kinase. Recombinant Hck-YEEI plus Nef, Z-Lyte FRET kinase assay. inhibition, % at 20 µM. 220,000 tested, 0.68% active. AID 463187;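 active = Hck-Nef kinase inhibition above about 50%, limit read from the data; inactive = inhibition below that limit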
Target sequence (P08631 whole entry, looked up): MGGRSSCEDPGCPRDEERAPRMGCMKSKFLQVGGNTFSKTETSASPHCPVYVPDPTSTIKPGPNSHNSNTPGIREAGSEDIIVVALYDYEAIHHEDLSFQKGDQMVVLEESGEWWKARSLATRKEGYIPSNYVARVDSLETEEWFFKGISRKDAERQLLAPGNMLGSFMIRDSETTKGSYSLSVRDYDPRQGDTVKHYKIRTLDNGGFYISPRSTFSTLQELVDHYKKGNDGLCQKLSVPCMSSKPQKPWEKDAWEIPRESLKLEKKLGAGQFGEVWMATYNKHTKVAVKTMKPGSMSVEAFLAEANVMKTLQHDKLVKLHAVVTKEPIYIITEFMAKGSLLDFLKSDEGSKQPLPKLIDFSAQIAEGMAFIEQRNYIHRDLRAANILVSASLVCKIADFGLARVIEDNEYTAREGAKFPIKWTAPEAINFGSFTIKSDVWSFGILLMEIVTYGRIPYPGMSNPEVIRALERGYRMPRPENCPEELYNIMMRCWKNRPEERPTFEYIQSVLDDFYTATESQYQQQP
Large screens that a line does not name were inactive; [ ] = another dose, or the depositor's remark.

c1ccc(-c2cn3nc4c(nc3n2)CCCC4)cc1	RanGTP-Impb inh 83
CC(/C=C1\SC(=S)N(NS(=O)(=O)c2ccccc2)C1=O)=C\c1ccccc1	RanGTP-Impb inh inconclusive, Hck Nef HTS 74.3
CC[C@@H]1C=C(C)C[C@H](C)C[C@H](OC)[C@H]2O[C@@](O)(C(=O)C(=O)N3CCCC[C@H]3C(=O)O[C@H](/C(C)=C/[C@@H]3CC[C@@H](O)[C@H](OC)C3)[C@H](C)[C@@H](O)CC1=O)[C@H](C)C[C@@H]2OC	PERK inh 95 (no result: RanGTP-Impb inh)
COc1cc2c(cc1OC)C(c1ccc([N+](=O)[O-])cc1)N(C(C)=O)CC2 (stereo not drawn)	none (no result: PERK inh, Runt-CBFb FRET, Runt-SMMHC FRET, eIF4E-4G inh, Hck Nef HTS)
COCCNC(=O)c1c(N)n(CCCn2ccnc2)c2nc3ccccc3nc12	RanGTP-Impb inh 113
C=CCn1c(SCc2ccc(C(=O)Nc3ccccc3)cc2)nnc1-c1ccccc1	none
CCOC(=O)N1CC=C2C(C#N)=C(N)C(C#N)(C#N)[C@H](c3ccsc3)[C@H]2C1	none
CNC(C)C#Cc1ccc2sc3cccc(OC)c3c(=O)c2c1 (stereo not drawn)	RanGTP-Impb inh 38 (no result: PERK inh, Runt-CBFb FRET, Runt-SMMHC FRET, eIF4E-4G inh, Hck Nef HTS)
C/C=C(\C)C(=O)N1CC2(CC(c3cccc(NC(=O)CC(c4ccccc4)c4ccccc4)c3)=NO2)C[C@H]1C(N)=O (stereo partly drawn)	eIF4E-4G inh 88 (no result: PERK inh)
Cc1ccc(/C=C2\Oc3c(ccc(O)c3CN3CCN(C)CC3)C2=O)cc1	Runt-SMMHC FRET 90.0, RanGTP-Impb inh 21.9
CC(=Nc1ccccc1)c1sc2ccccc2c1O	RanGTP-Impb inh 48
CCN1CCc2nc(NC(=O)c3ccccc3)sc2C1	Runt-SMMHC FRET 109, RanGTP-Impb inh 53
O=c1[nH]c2ccccc2c(O)c1-[n+]1ccccc1	none
CC(C)c1ccc(C2C3CSCC=C3C(C#N)=C(N)C2(C#N)C#N)cc1 (stereo not drawn)	RanGTP-Impb inh 16.4
CCN1CCN(Cc2c(O)ccc3c2O/C(=C\c2ccccc2)C3=O)CC1	Runt-SMMHC FRET 88.4
CC(C)(C)OC(=O)N1CCC(C(=O)N2CCCCCC2)CC1	none
O=C(CNS(=O)(=O)c1cccc2nsnc12)NC1CCCCC1	none
O=C(N/N=C/c1c(O)n(Cc2ccccc2)c(=O)c2ccccc12)c1cccnc1	Runt-SMMHC FRET 87
Nc1nc(-c2cc(O)ccc2[N+](=O)[O-])cc(-c2ccccc2)c1[N+](=O)[O-]	RanGTP-Impb inh 34 (no result: PERK inh, Runt-CBFb FRET, Runt-SMMHC FRET, eIF4E-4G inh, Hck Nef HTS)
c1ccc(-c2cn3c(n2)CCC3)cc1	none
COc1ccc(/C=N\NC(=O)c2cc(OCC(F)(F)F)ccc2OCC(F)(F)F)cc1	none
Cn1c(C(=O)NCc2ccccn2)cc2c(=O)n3ccccc3nc21	Runt-SMMHC FRET 97
COCCn1c(C)cc2c(c1=O)C(c1ccccc1F)C(C#N)=C(N)O2 (stereo not drawn)	RanGTP-Impb inh 63
COc1ccc(C2C(C(=O)c3cc4cccc(OC)c4o3)=C(O)C(=O)N2CCCN(C)C)cc1OC (stereo not drawn)	none (no result: PERK inh, eIF4E-4G inh, RanGTP-Impb inh, Hck Nef HTS)
CCOc1ccccc1OCCCCCc1c(C)n[nH]c1C	eIF4E-4G inh 47
Cc1ccc2c(c1)C1C=CCC1C(C(=O)O)N2 (stereo not drawn)	eIF4E-4G inh 65[fluorescence artefact?]
OCCN1CCN(Cc2cc(Cl)c3cccnc3c2O)CC1	RanGTP-Impb inh 40
O=C(C1CCCN(Cc2ccccc2C(F)(F)F)C1)N1CCCCC1 (stereo not drawn)	none (no result: Runt-CBFb FRET)
O=S(=O)(Nc1cc(Cl)cc(Cl)c1)N1CCOCC1	none (no result: PERK inh, Runt-CBFb FRET, Runt-SMMHC FRET, eIF4E-4G inh, Hck Nef HTS)
Cc1cc2oc(=O)c3c(c2cc1OC(=O)c1ccco1)CCCC3	none
CCOc1ccc(Cl)cc1S(=O)(=O)N1CCC(C(=O)NCc2ccccn2)CC1	none (no result: PERK inh, Runt-CBFb FRET, Runt-SMMHC FRET, eIF4E-4G inh, Hck Nef HTS)
CCNC(=O)Oc1ccc[nH]c1=O	none
CCN(CC)S(=O)(=O)c1cc(NC(=O)Cn2ncc(Cl)c(Cl)c2=O)ccc1C	Hck Nef HTS 74
COc1ccc(N=Nc2n(C)c3ccccc3[n+]2C)cc1	PERK inh 3.4
O=C(N/N=C/c1c(O)n(-c2ccccc2Cl)c(=O)c2ccccc12)c1cccnc1	Runt-SMMHC FRET 86
CC(C)c1c(C(=O)N/N=C/c2ccc(OCc3ccccc3)cc2)nnn1-c1nonc1N	RanGTP-Impb inh active (no result: PERK inh, Runt-CBFb FRET, Runt-SMMHC FRET, eIF4E-4G inh, Hck Nef HTS)
O=C(CN(CC1CCCO1)C(=O)CNS(=O)(=O)c1ccc(Cl)cc1)NC1CCCCC1 (stereo not drawn)	none (no result: PERK inh, Runt-CBFb FRET, Runt-SMMHC FRET, eIF4E-4G inh, Hck Nef HTS)
N/C(=N\N=C\c1ccc(O)cc1)c1nonc1N	none
N#Cc1c(-c2ccccc2)cc2nc3ccccc3n2c1N	RanGTP-Impb inh 17
CN(CC(=O)Nc1ccc(F)c(F)c1F)C(=O)CN1C(=O)C2CCCCC2C1=O (stereo not drawn)	none (no result: PERK inh, Runt-CBFb FRET, Runt-SMMHC FRET, eIF4E-4G inh, Hck Nef HTS)
CC(C)(C)c1cc(/C=N/NC(=O)Cc2nc3ccccc3[nH]2)cc(C(C)(C)C)c1O	RanGTP-Impb inh 38.8
CCN(CC)CCN1C(=O)C(O)=C(C(=O)c2cccs2)C1c1ccccn1 (stereo not drawn)	RanGTP-Impb inh 68
Cc1ccc(-c2cc(N)n(-c3ccc(F)cc3)n2)cc1	PERK inh 3.4
COC(=O)c1c(NC(=O)C2c3ccccc3Oc3ccccc32)sc(C)c1C	none
COc1ccc(N2CSC3=C(C#N)C(c4cccc(OC)c4OC)CC(=O)N3C2)cc1 (stereo not drawn)	none
Nc1c(C(=O)NCc2ccc3c(c2)OCO3)c2nc3ccccc3nc2n1CCCN1CCOCC1	Runt-SMMHC FRET 81, RanGTP-Impb inh 61 (no result: eIF4E-4G inh)
Cc1ccc(S(=O)(=O)N(Cc2ccccc2)c2ccccc2C(=O)NCc2cccnc2)cc1	none
COc1cc(C2/C(=C(/O)c3ccccc3)C(=O)C(=O)N2c2ccccn2)ccc1O (stereo not drawn)	eIF4E-4G inh 82
Cc1cc(C)c2nc(NCCCNC(=S)NCCCN(C)C)c(C#N)cc2c1	Runt-CBFb FRET 81, Runt-SMMHC FRET 89
Cc1ccc(C(=O)O)cc1-c1ccc(/C=C2/NC(=O)N(c3ccccc3)C2=O)o1	RanGTP-Impb inh 20
CC1(C)CN(C(Cc2ccccc2)C(N)=O)C1=O (stereo not drawn)	none (no result: PERK inh, Runt-CBFb FRET, Runt-SMMHC FRET, eIF4E-4G inh, Hck Nef HTS)
Cc1c(N=Cc2ccco2)c(=O)n(-c2ccccc2)n1C	none
O=c1ccc(-c2ccccc2)nn1Cc1ccccc1	none (no result: PERK inh, Runt-CBFb FRET, Runt-SMMHC FRET, eIF4E-4G inh, Hck Nef HTS)
Cc1ccc(C(=O)Nc2sc3c(c2C(=O)NCc2ccco2)CCCC3)cc1	none
CCCC(C)NC(=O)c1cc(C(=O)OC)cc([N+](=O)[O-])c1 (stereo not drawn)	none

Screening data deposited in PubChem BioAssay by several laboratories.
